# Assay outcomes from PubChem BioAssay.
# TDP2 absorb – TDP2 (human) inhibition, absorbance primary screen | recombinant TDP2, T5PNP hydrolysis, p-nitrophenol absorbance 415 nm | AID 720702 | O95551 | 370,000 compounds, 0.34% hits | inhibition, % at 12.8 µM;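 active = inhibition above the mean of all tested compounds plus 3 SD, set per campaign, cut at about 25% in these data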;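 also: 0% = DMSO with enzyme and 100% = buffer with substrate but no TDP2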
#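 Read-out basis: percent inhibition. System: recombinant human TDP2. Buffer or medium: Mg2+-containing Tris-HCl buffer, pH 7.5. Repeats: single replicate. Timing: reaction 2 h, 37 °C. Benchmarks: high control without enzyme, low control DMSO plus TDP2. Probe or stimulus: 5 mM T5PNP. Doses: 12.8 µM only. Measured by: epi absorbance of p-nitrophenol freed from T5PNP by hydrolysis.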
# ASAP1 GAP inh – blocks human ASAP1-stimulated Arf1 GTP hydrolysis | GDP FP detection | inhibition, % at 16.5 µM | 360,000 compounds, 0.19% hits; in the data active = inhibition above about 25%;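 also: 0% = vehicle with enzyme and substrate and 100% = no enzyme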
# ARFGAP1 inhibitor – rat ARFGAP1 inhibition. Q62848. Arfgap1-stimulated ARF1 GTP hydrolysis, GDP FP detection. inhibition, % at 16.5 µM. 360,000 compounds, 0.26% hits;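 active = inhibition above a per-plate limit, mean inhibition of low control wells plus 3 SD, cut at about 25% in these data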;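 also: 0% = DMSO wells with enzyme and 100% = wells lacking Arfgap1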
#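 System: truncated rat Arfgap1 GAP domain / Medium: HEPES-based buffer, pH 7.5 / Also added: N-terminally truncated human ARF1-GTP substrate / Incubation: enzyme reaction 120 min at 25 °C after 20 min preincubation / Measured by: FP of antibody-bound GDP Alexa 633 tracer, ex 620/em 688 nm / Replicates: singlicate, each compound tested once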
# UHRF1 binding – UHRF1 methyl-DNA binding inhibition; UHRF1 binding to methylated oligo, TR-FRET; inhibition, % at 4.4 µM; 370,000 compounds, 0.75% hits; AID 687016; in the data active = inhibition above about 21%;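 also: UHRF1 SRA domain binding a hemimethylated CpG hairpin DNA probe; 0% = median of test compound wells and 100% = reference inhibitor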
# Target sequence (Q96T88 whole entry, looked up, the tested form may be a part): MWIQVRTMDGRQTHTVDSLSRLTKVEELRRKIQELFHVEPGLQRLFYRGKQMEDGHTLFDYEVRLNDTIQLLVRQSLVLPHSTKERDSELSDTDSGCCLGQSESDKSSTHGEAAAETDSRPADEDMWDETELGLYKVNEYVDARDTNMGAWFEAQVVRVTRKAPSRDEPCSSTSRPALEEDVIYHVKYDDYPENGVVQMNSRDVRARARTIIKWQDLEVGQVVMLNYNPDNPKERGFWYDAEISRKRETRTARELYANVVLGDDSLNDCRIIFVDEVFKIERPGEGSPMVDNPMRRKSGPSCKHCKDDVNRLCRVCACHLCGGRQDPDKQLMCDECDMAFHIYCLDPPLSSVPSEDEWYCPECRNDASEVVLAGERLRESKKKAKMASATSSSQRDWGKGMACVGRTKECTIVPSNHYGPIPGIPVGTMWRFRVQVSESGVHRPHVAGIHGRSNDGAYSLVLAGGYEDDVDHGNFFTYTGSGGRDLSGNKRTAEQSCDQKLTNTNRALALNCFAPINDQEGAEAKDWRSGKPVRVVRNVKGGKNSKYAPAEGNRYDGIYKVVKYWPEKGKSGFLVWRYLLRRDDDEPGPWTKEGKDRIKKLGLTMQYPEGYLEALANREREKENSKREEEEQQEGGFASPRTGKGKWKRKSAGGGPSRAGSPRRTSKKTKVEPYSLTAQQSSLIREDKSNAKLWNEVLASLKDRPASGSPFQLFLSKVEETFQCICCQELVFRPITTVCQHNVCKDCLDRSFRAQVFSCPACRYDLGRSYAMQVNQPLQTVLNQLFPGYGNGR
# MBD2 DNA inh – inhibitors of human MBD2 binding to methylated oligonucleotide; TR-FRET; inhibition, % at 4.4 µM; AID 686964; 370,000 compounds, 0.31% hits; in the data active = inhibition above about 13%
# LEDGF integ inh – blocks HIV-1 LEDGF/p75-dependent DNA integration; TR-FRET IN-LEDGF/p75 DNA integration, Eu/Cy5; inhibition, % at 3.7 µM; 370,000 compounds, 0.64% hits;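 active = inhibition above the screen-wide mean plus 3 SD, cut at about 13% in these data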;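 also: signal is the Cy5 over europium emission ratio at 671 and 618 nm; 0% = plate median of compound wells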
# ASAP1 inh confirm – confirmation of human ASAP1 inhibitors; ASAP1-stimulated Arf1 GTPase, GDP fluorescence polarization; AID 624431; inhibition, % at 16.5 µM; 620 compounds, 37% hits; shares compounds with ASAP1 GAP inh;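 active = mean inhibition over triplicates exceeds the hit threshold derived for the earlier primary screening run, cut at about 25% in these data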
# ARFGAP1 inh conf – confirmation of rat ARFGAP1 inhibitors; inhibition, % at 16.5 µM; 890 compounds, 30% hits; AID 651608; ARFGAP1-stimulated ARF1 GTP hydrolysis, GDP tracer FP; shares compounds with ARFGAP1 inhibitor;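 active = average inhibition over triplicates above the hit cutoff set in the earlier primary screen, cut at about 25% in these data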;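 also: 0% = Arfgap1 plus ARF1-GTP with DMSO and 100% = wells lacking Arfgap1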
# Numbers without * were called inactive; x = no result shown. This is a sample that favours compounds with a hit; in the whole collection about 2% have one here.
SMILES,TDP2 absorb,ASAP1 GAP inh,ARFGAP1 inhibitor,UHRF1 binding,MBD2 DNA inh,LEDGF integ inh,ASAP1 inh confirm,others
COc1ccc(OCc2cc(C(=O)NC3CCOCC3)no2)c2ccccc12,18,30*,0,0,-4,6,2,
c1ccc(CCNc2nc(-c3ccccn3)cs2)cc1,13,4,5,-2,2,7,x,
N#C/C(=C\c1c[nH]c2ccccc12)C(N)=O,-2,-7,-1,-10,-6,-2,x,
CCO[C@@H]1OC(C(=O)O)=C[C@H](c2csc3ccccc23)[C@H]1CCCO,-3,5,1,4,5,3,x,
N#Cc1ccc(-c2ccc(OCC(=O)NCC(=O)Nc3ccc(F)c(F)c3F)cc2)cc1,-7,37*,58*,0,0,-4,51*,ARFGAP1 inh conf=80*
C=CCNc1nc(NCCCN2CCCC2=O)c2sc(-c3ccccc3)cc2n1,-11,38*,60*,2,8,-3,14,ARFGAP1 inh conf=20
O=C(/C=C\c1cn(-c2ccccc2)nc1-c1ccccc1)Nc1nccs1,4,50*,50*,0,-2,0,32*,ARFGAP1 inh conf=72*
CC(=O)Nc1ccc(C(=O)Nc2nc(-c3cccnc3)cs2)cc1,0,29*,26*,1,-7,0,52*,ARFGAP1 inh conf=39*
O=C(N/N=C/C=C/c1ccc([N+](=O)[O-])cc1)c1cccs1,-1,54*,60*,0,0,1,67*,ARFGAP1 inh conf=66*
CC1CCc2c(sc(NC(=O)c3ccco3)c2C(=O)O)C1 (centres undefined),-10,27*,-2,3,-3,-1,-2,
O=C(CSc1nc2ccc(Nc3nc(N4CCOCC4)nc(N4CCOCC4)n3)cc2s1)N1CCOCC1,4,25*,12,3,4,-5,45*,
CC(=O)N1c2ccc(S(=O)(=O)NCC3CCC(C(=O)NC4CCC(C)CC4)CC3)cc2CC1C (centres undefined),12,4,9,4,0,-5,x,
CC(/C=C/c1ccc(C)o1)=C\C(=O)O,0,5,5,0,-2,5,x,
Cc1c(CC(=O)NCCCO)c(=O)oc2cc3c(cc12)CCC(C)(C)O3,-9,-1,-4,2,-7,8,x,
Cc1c(C(=O)NNS(=O)(=O)c2ccccc2)sc(=S)n1C,8,2,-1,1,3,0,x,
O=C(Sc1cccc2cccnc12)c1ccc(F)cc1,-1,6,11,-28,-12,-13,x,
COC(=O)c1ccccc1NC(=O)NCc1cccnc1,-3,-8,14,4,7,1,x,
CCc1cc[n+](-c2nc([O-])sc2C=O)cc1,9,-7,0,1,-6,-4,x,
COc1cc(/C=N/NC(=O)c2ccc(O)cc2)ccc1OCC(=O)Nc1cccc([N+](=O)[O-])c1,9,30*,71*,-1,2,-2,42*,ARFGAP1 inh conf=75*
CCOC(=O)[C@]12CCCC=C1N(CCCOC)C(=O)[C@@H]2CC(=O)NCc1ccc(OC)c(OC)c1,4,x,x,2,-1,-2,x,
O=[N+]([O-])c1ccc(C=NNC(=S)NN=Cc2ccc([N+](=O)[O-])cc2)cc1,-1,74*,25*,-2,-3,5,164*,ARFGAP1 inh conf=182*
O=C(Nc1cccc(-c2nc3ccccc3[nH]2)c1)c1cccc(NC(=O)c2ccco2)c1,-1,44*,77*,1,5,-3,76*,ARFGAP1 inh conf=123*
C[C@@H](N)C(=O)Nc1ccc(Cl)cc1C(=O)c1ccc[nH]1,5,x,x,-3,6,0,x,
C=CCN(CC=C)CCCOc1ccc(C)cc1OC,16,51*,46*,-1,-2,-1,0,ARFGAP1 inh conf=-7
CCN(CC)CCOC(=O)c1ccc(N/C=C(/C#N)c2nc(-c3ccc(OC)c(OC)c3)cs2)cc1,12,71*,115*,2,3,-3,184*,ARFGAP1 inh conf=196*
SMILES,TDP2 absorb,ASAP1 GAP inh,ARFGAP1 inhibitor,UHRF1 binding,MBD2 DNA inh,LEDGF integ inh,ASAP1 inh confirm,others
Cc1ccc2nc(SCC(=O)Nc3ccc(F)cc3F)[nH]c2c1,-6,27*,6,2,4,-3,5,
Cc1ncsc1C(=O)N1N=C2/C(=C/c3ccccc3)CCCC2C1c1ccccc1 (centres undefined),9,-6,30*,-3,6,-1,x,ARFGAP1 inh conf=-2
COc1ccc(-c2cc(-c3ccc(OC)c(OC)c3)n[nH]2)c(O)c1,3,38*,31*,0,0,0,34*,ARFGAP1 inh conf=37*
CCCCOc1ccc(C(=O)n2ccc3ccc(-c4ccc5ccn(Cc6ccc(OC)cc6)c5c4)cc32)cc1,6,x,x,1,3,5,x,
Nc1ccc(Oc2cccc(Oc3ccc(N)cc3)c2)cc1,4,28*,15,0,1,-3,16,
COc1cc2c3nnc(-c4ccc(F)cc4)c-3cn(Cc3ccccc3F)c2cc1OC,5,58*,152*,1,0,1,83*,ARFGAP1 inh conf=172*
COc1ccc(S[C@]2(C(=O)N3CCN(c4ncccn4)CC3)CC(=O)N(c3ccsc3)[C@@H]2c2ccc(OC)cc2)cc1,4,x,x,0,3,-1,x,
COc1ccc(NC(=O)c2ccc3c(=O)n(-c4ccc(OC)cc4OC)c(=S)[nH]c3c2)cc1,-4,6,-1,7,0,2,x,
CC1(C)C=C2C(N(CC3CC3)C(=N)N2C(=O)OCc2ccccc2)n2c(=O)n(-c3ccccc3)c(=O)n21 (centres undefined),-7,x,x,3,0,1,x,
COc1ccc2cc(-c3cn(C(=O)N(c4ccccc4)c4ccccc4)nn3)ccc2c1,-8,x,x,1,-2,3,x,
O=C(NCc1ccncc1)C(=O)N/N=C/c1ccc(OCc2ccccc2)cc1,-2,31*,58*,5,4,1,41*,ARFGAP1 inh conf=99*
COc1cc2oc3ccc(C#Cc4ccccn4)cc3c(=O)c2cc1OC,5,31*,-6,4,6,2,40*,
Cc1cc(NS(=O)(=O)c2ccc(NC(=O)CSc3nc4sc(C)c(C)c4c(=O)n3Cc3ccco3)cc2)nc(C)n1,-7,x,x,0,-6,1,x,
Cc1ccc(NC(=O)CSc2nnc(Cn3cnc4ccccc43)o2)c(C)c1,-6,0,2,1,0,1,x,
